Source: publication PMC4444071 (ACS infectious diseases, 2015)
Where two headings read alike, the source gives them in different places.

Key:
[1] = target: T1, DENV NS3h (Dengue virus type 2, UniProt Q91H74); type: biochemical; conditions: read-out: DENV ATPase IC50; DENV NS3h-catalyzed ATP hydrolysis; 100 μM ATP, poly(U) RNA, pH 7.5
[2] = target: T2, HCV NS3h (Hepatitis C virus genotype 1b, UniProt Q9WMX2); conditions: read-out: HCV DNA-helicase IC50; HCV NS3h DNA unwinding; ref Li et al.[36]; cited from earlier work
[3] = target: T2, HCV NS3h; experiment: HCV NS3h RNA unwinding assay; type: biochemical; conditions: read-out: HCV RNA-helicase IC50, values without asterisk
[4] = target: T2, HCV NS3h; experiment: HCV NS3h-catalyzed ATP hydrolysis assay; type: biochemical; conditions: read-out: HCV ATPase IC50
Summary of the method: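 HCV NS3h (4 nM) in 25 mM Tris pH 7.5, 1.25 mM MgCl2, 100 μM ATP, 15 μM poly(U) RNA (as nucleotide), 33 μg/mL BSA, 0.07% Tween 20, 0.3 mM DTT, 0.6% DMSO. Started with MgCl2; 30 min at 23 °C. Released phosphate read at 620 nm with Biomol Green. Scaled to 6.7 μM ATA (100%) and DMSO (0%). IC50 from variable-slope nonlinear fit.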

[5] = target: T1, DENV NS3h; type: biochemical; conditions: for IC50: read-out: DENV RNA-helicase IC50, DENV NS3h RNA unwinding, 100 nM DENV helicase
[6] = test system: herpes simplex virus helicase; conditions: read-out: helicase-catalyzed ATP hydrolysis IC50, cited from earlier work
[7] = test system: West Nile virus (Kunjin subtype); experiment: West Nile virus; type: cell-based; conditions: 50 μM compound, BHK cells, 72 h
[8] = test system: subgenomic DENV-2 replicon; experiment: DENV subgenomic replicon assay

T1 sequence (Q91H74 1646-2093 limits assumed): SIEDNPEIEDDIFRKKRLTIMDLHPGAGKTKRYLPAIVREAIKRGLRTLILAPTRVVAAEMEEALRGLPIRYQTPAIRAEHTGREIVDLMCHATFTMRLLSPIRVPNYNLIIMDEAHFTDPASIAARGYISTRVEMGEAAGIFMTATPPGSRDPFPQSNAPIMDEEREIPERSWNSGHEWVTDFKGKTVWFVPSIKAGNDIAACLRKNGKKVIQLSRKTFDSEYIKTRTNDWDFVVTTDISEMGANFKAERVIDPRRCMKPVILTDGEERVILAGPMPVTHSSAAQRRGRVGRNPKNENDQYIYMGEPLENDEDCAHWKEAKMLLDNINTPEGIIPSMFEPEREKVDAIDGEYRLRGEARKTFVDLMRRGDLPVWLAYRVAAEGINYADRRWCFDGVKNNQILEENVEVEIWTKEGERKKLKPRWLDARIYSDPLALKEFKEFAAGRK
T2 sequence (Q9WMX2 1192-1657): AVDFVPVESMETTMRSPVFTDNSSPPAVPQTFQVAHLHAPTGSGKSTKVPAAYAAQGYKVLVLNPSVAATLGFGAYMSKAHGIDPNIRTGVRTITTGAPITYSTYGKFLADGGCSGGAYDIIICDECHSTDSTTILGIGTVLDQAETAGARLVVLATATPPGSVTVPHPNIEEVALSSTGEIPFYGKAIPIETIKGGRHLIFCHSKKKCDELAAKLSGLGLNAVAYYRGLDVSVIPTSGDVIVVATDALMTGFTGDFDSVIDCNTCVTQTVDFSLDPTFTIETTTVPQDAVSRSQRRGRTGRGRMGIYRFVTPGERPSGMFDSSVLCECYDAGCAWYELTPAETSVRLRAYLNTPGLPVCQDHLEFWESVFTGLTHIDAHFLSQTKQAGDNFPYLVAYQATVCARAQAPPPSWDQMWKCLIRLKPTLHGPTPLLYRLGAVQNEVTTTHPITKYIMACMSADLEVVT

SMILES | IC50 [1] | IC50 [2] | IC50 [3] | IC50 [4] | IC50 [5] | further results
Cc1ccc2nc(-c3ccc4nc(-c5ccc(NC(=O)c6ccc(N(C)C)cc6)cc5)sc4c3)sc2c1S(=O)(=O)O [compound 10] | 3.4 ± 0.3 µM | 11 ± 6.7 µM | 8.6 ± 2 µM | > 200 µM | – | –
Cc1ccc2nc(-c3ccc4nc(-c5ccc(NC(=O)c6cccc(C(F)(F)F)c6)cc5)sc4c3)sc2c1S(=O)(=O)O [compound 16] | 9.7 ± 3.1 µM | 20 ± 12 µM | 22.4 ± 8 µM | > 200 µM | – | –
Cc1ccc2nc(-c3ccc4nc(-c5ccc(NC(=O)c6ccc(N)cc6)cc5)sc4c3)sc2c1S(=O)(=O)O [compound 2] | 2.8 ± 0.6 µM | 10 ± 2.4 µM | – | 58 ± 10 µM | 7.6 ± 1.6 µM | –
Cc1ccc2nc(-c3ccc4nc(-c5ccc(NC(=O)c6ccc(NC(=O)OCC7c8ccccc8-c8ccccc87)cc6)cc5)sc4c3)sc2c1S(=O)(=O)O [compound 12] | 1.3 ± 0.3 µM | 5.4 ± 1 µM | 2.8 ± 1 µM | 39 ± 31 µM | 3.5 ± 1.7 µM | –
Cc1ccc2nc(-c3ccc4nc(-c5ccc(NC(=O)c6cccc(Cl)c6)cc5)sc4c3)sc2c1S(=O)(=O)O [compound 13] | 4 ± 0.8 µM | 2.6 ± 1 µM | 5.9 ± 2 µM | 24 ± 5 µM | 5.1 ± 0.9 µM | –
Cc1ccc(C(=O)Nc2ccc(-c3nc4ccc(-c5nc6ccc(C)c(S(=O)(=O)O)c6s5)cc4s3)cc2)cc1 [compound 7] | 1.1 ± 0.2 µM | 3.3 ± 0.3 µM | 3.9 ± 1 µM | 61 ± 1 µM | 4.3 ± 1.9 µM | –
Cc1ccc2nc(-c3ccc4nc(-c5ccc(NC(=O)c6cc(F)cc(C(F)(F)F)c6)cc5)sc4c3)sc2c1S(=O)(=O)O [compound 23] | 11 ± 5.7 µM | 28 ± 7 µM | 9.8 ± 3 µM | > 200 µM | – | –
Cc1nc(N(C)C(=O)Cc2ccc(-c3ccccn3)cc2)sc1S(N)(=O)=O [BAY 57-1293] | – | – | – | – | – | IC50 ([6]; purified HSV helicase): 0.03 µM
Cc1ccc2nc(-c3ccc4nc(-c5ccc(NC(=O)c6ccc(C(F)(F)F)cc6)cc5)sc4c3)sc2c1S(=O)(=O)O [compound 8] | 1.2 ± 0.2 µM | 1.8 ± 0.4 µM | 2.8 ± 2 µM | 111 ± 60 µM | 5.2 ± 0.6 µM | –
COC(=O)c1ccc(C(=O)Nc2ccc(-c3nc4ccc(-c5nc6ccc(C)c(S(=O)(=O)O)c6s5)cc4s3)cc2)cc1.N [compound 5] | 0.4 ± 0.1 µM | 9.7 ± 4.6 µM | – | > 200 µM | 7.9 ± 2.5 µM | times more compound needed to inhibit RNA unwinding than ATP hydrolysis ([5]; DENV NS3h, unwinding vs ATPase): About 20 times
Cc1ccc2nc(-c3ccc4nc(-c5ccc(NC(=O)c6cc(F)ccc6C(F)(F)F)cc5)sc4c3)sc2c1S(=O)(=O)O [compound 22] | 7.2 ± 0.8 µM | 19 ± 15 µM | – | 65 ± 10 µM | – | –
Cc1ccc2nc(-c3ccc4nc(-c5ccc(NC(=O)c6ccc(Cl)c(Cl)c6)cc5)sc4c3)sc2c1S(=O)(=O)O [compound 14] | 2.7 ± 0.2 µM | 3.7 ± 1 µM | – | 53 ± 3 µM | 3.6 ± 0.9 µM | –
Cc1ccc2nc(-c3ccc4nc(-c5ccc(NC(=O)c6ccc(Br)cc6)cc5)sc4c3)sc2c1S(=O)(=O)O [compound 11] | 1.1 ± 0.1 µM | 5.2 ± 4 µM | – | 21 ± 6 µM | 5 ± 1.2 µM | –
Cc1ccc2nc(-c3ccc4nc(-c5ccc(NC(=O)c6ccccc6C(F)(F)F)cc5)sc4c3)sc2c1S(=O)(=O)O [compound 15] | 5.4 ± 0.8 µM | 14 ± 1 µM | 22.8 ± 5 µM | 71 ± 23 µM | – | –
Cc1cccc(C)c1N(CC(=O)Nc1ccc(-c2ncon2)cc1)C(=O)C1CCS(=O)(=O)CC1 [amenamevir] | – | – | – | – | – | IC50 ([6]; HSV helicase): 0.078 µM
Cc1ccc2nc(-c3ccc4nc(-c5ccc(NC(=O)c6ccc(Cl)cc6)cc5)sc4c3)sc2c1S(=O)(=O)O [compound 6] | 1.4 ± 0.2 µM | 3.4 ± 0.3 µM | 3.3 ± 1 µM | 53 ± 4 µM | 5.6 ± 1.2 µM | –
Cc1ccc2nc(-c3ccc4nc(-c5ccc(NC(=O)c6cccc(C(F)(F)F)c6F)cc5)sc4c3)sc2c1S(=O)(=O)O [compound 18] | 4.3 ± 0.3 µM | 9.2 ± 3 µM | – | 42 ± 14 µM | – | –
Cc1ccc2nc(-c3ccc4nc(-c5ccc(NC(=O)c6cc(C(F)(F)F)cc(C(F)(F)F)c6)cc5)sc4c3)sc2c1S(=O)(=O)O.N [compound 20] | 63 ± 20 µM | – | – | > 200 µM | 7.7 ± 1.8 µM | times less compound needed to inhibit RNA unwinding than ATP hydrolysis ([5]; DENV NS3h, unwinding vs ATPase): about 8 times
Cc1cc(N2C(=O)C(O)=C(C(=O)c3ccc(C)o3)C2c2cc(Cl)cc(Cl)c2)no1 (stereo not drawn) [compound 25] | – | – | – | – | – | effect on West Nile virus plaque-forming units (in words) [7]: lowering plaque-forming units (pfu) to the greatest extent
Cc1ccc2nc(-c3ccc4nc(-c5ccc(NC(=O)c6ccc(C(F)(F)F)c(F)c6)cc5)sc4c3)sc2c1S(=O)(=O)O [compound 19] | 3.5 ± 1.1 µM | 17 ± 7 µM | 5.4 ± 2 µM | 55 ± 42 µM | – | –
Cc1ccc2nc(-c3ccc4nc(-c5ccc(NC(=O)c6cc(C(F)(F)F)ccc6F)cc5)sc4c3)sc2c1S(=O)(=O)O [compound 21] | 3.8 ± 0.2 µM | 6.4 ± 2 µM | 7.5 ± 2 µM | 16 ± 2 µM | 5.4 ± 1.3 µM | –
Cc1ccc2nc(-c3ccc4nc(-c5ccc(NC(=O)c6ccc(C(C)(C)C)cc6)cc5)sc4c3)sc2c1S(=O)(=O)O [compound 9] | 4 ± 0.5 µM | 8.2 ± 1 µM | – | > 200 µM | 10 ± 3.4 µM | –
Cc1ccc2nc(-c3ccc4nc(-c5ccc(NC(=O)c6ccccc6)cc5)sc4c3)sc2c1S(=O)(=O)O [compound 1] | 5.3 ± 1.2 µM | 11 ± 1.5 µM | 8.5 ± 2 µM | 69 ± 6 µM | – | –
Cc1ccc2nc(-c3ccc4nc(-c5ccc(NC(=O)c6c(F)cccc6C(F)(F)F)cc5)sc4c3)sc2c1S(=O)(=O)O [compound 17] | – | 17 ± 6 µM | 32.5 ± 7 µM | 93 ± 16 µM | – | –
Cc1ccc2nc(-c3ccc4nc(-c5ccc(NC(=O)c6ccc(F)cc6)cc5)sc4c3)sc2c1S(=O)(=O)O [compound 3] | 3 ± 0.4 µM | 5.2 ± 0.6 µM | – | 32 ± 7 µM | 6.6 ± 0.9 µM | –
COc1ccc(C(=O)Nc2ccc(-c3nc4ccc(-c5nc6ccc(C)c(S(=O)(=O)O)c6s5)cc4s3)cc2)cc1 [compound 4] | 3 ± 0.5 µM | 10 ± 2.6 µM | – | 115 ± 14 µM | – | –
Cc1ccc2nc(-c3ccc4nc(-c5ccc(NC(=O)c6ccc7nc(-c8ccc(N)cc8)sc7c6)cc5)sc4c3)sc2c1S(=O)(=O)O.N [compound 24] | 0.5 ± 0.1 µM | – | 2 ± 0.7 µM | – | 1.5 ± 0.2 µM | TI (CC50/replicon EC50) ([8]; BHK cell viability CC50 / replicon EC50): 17; inhibition of DENV replicon (in words) ([8]; concentration-response): reduced replication of a subgenomic DENV replicon in cells in a concentration-dependent manner; inhibition of replicon content in concentration-response assays ([8]; eight-point two-fold dilution series starting at 100 μM): more than 90%; EC50 ([8]; read-out: replicon EC50, BHK cell DENV replicon content, 72 h): 7.1 ± 3 µM
